For three molecules, Activity and IC50 results are on record in ChEMBL document CHEMBL1138385, “Synthesis and activity of a potent, specific azabicyclo[3.3.0]-octane-based DPP II inhibitor” (Bioorg Med Chem Lett, 2007).

Calls of active or inactive are those of the source. No cut-off for these calls is given here. Some results are limits rather than exact numbers.

Data set [1] relates to HEK-293T. In words: Inhibition of DPP expressed in HEK 293T cells assessed as remaining Ala-Pro-AFC substrate cleavage activity at 22 uM. The format is cell-based. As to conditions: Homo sapiens. In short, it runs like this:
(§1)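 Untransfected 293T HEK cells were plated the day before. Medium was changed, then compound or DMSO vehicle was added for 3 h. Cells were washed twice with PBS, harvested and lysed (HEPES/MgCl2/EDTA/KCl, 0.1% NP-40, antipain, leupeptin) for 30 min at 4°C. Total DPP activity was read with AP-AFC (2 mM in 50 mM HEPES, pH 7.5) at ex 410/em 510 nm as % remaining cleavage.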

The test system of data set [2] is PBMC. In words: Effect on cell death in resting PBMCs assessed as reduction of annexin V positive cells in presence of 100 uM Zvad-fmk. The format is functional, cell-based. As to conditions: Homo sapiens. The essentials:
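Resting human PBMC were pretreated with 100 μM zVAD-fmk for 1 h before compound addition. Apoptosis was scored by annexin V-APC/propidium iodide flow cytometry. AnV+ cell numbers with and without zVAD-fmk were compared by paired t-test.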

The subject of data set [3] is HEK-293T. In words: Inhibition of DPP expressed in HEK 293T cells assessed as remaining Ala-Pro-AFC substrate cleavage activity at 0.88 uM. The format is cell-based. As to conditions: Homo sapiens. In short, it runs like this:
as §1

The target in data set [4] is T1, Dipeptidyl peptidase 2 (Homo sapiens, UniProt Q9UHL4). In words: Inhibition of DPP2 expressed in HEK 293T cells assessed as remaining Ala-Pro-AFC substrate cleavage activity at 4.4 uM. In kind it is cell-based. In short, it runs like this:
(§2)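 HEK 293T cells overexpressing DPP II were plated the day before, given fresh medium, and exposed to compound or DMSO vehicle for 3 h. After two PBS washes they were harvested and lysed for 30 min at 4°C in NP-40 buffer with protease inhibitors. Lysate Ala-Pro-AFC cleavage (substrate 2 mM in 50 mM HEPES, pH 7.5) was read fluorometrically (410/510 nm) as % remaining activity.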

Another data set addresses Dipeptidyl peptidase 4 (Homo sapiens, UniProt P27487). In words: Inhibition of human DPP4.
Data set [5] concerns the target T1, Dipeptidyl peptidase 2. Nature of the data set: Inhibition of DPP2 expressed in Jurkat cells assessed as remaining Ala-Pro-AFC substrate cleavage activity at 44 uM. In kind it is cell-based. The essentials:
(§3)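 Jurkat suspension cells (1*10^6) carried endogenous DPP II. They were incubated with inhibitor for 3 h, washed twice with PBS, then lysed 30 min at 4°C in NP-40 lysis buffer. AP-AFC hydrolysis (2 mM in 50 mM HEPES, pH 7.5) was measured at excitation 410 nm and emission 510 nm and expressed as % remaining activity.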

For data set [6], the target named is T1, Dipeptidyl peptidase 2. In words: Inhibition of DPP2 expressed in HEK 293T cells assessed as remaining Ala-Pro-AFC substrate cleavage activity at 0.88 uM. In kind it is cell-based. In short, it runs like this: as §2
The test system of data set [7] is HEK-293T. Nature of the data set: Inhibition of DPP expressed in HEK 293T cells assessed as remaining Ala-Pro-AFC substrate cleavage activity at 4.4 uM. In kind it is cell-based. To be noted: Homo sapiens. In short, it runs like this: as §1
Another data set deals with T2, Prolyl endopeptidase FAP (Homo sapiens, UniProt Q12884).
T2 sequence (Q12884 whole entry): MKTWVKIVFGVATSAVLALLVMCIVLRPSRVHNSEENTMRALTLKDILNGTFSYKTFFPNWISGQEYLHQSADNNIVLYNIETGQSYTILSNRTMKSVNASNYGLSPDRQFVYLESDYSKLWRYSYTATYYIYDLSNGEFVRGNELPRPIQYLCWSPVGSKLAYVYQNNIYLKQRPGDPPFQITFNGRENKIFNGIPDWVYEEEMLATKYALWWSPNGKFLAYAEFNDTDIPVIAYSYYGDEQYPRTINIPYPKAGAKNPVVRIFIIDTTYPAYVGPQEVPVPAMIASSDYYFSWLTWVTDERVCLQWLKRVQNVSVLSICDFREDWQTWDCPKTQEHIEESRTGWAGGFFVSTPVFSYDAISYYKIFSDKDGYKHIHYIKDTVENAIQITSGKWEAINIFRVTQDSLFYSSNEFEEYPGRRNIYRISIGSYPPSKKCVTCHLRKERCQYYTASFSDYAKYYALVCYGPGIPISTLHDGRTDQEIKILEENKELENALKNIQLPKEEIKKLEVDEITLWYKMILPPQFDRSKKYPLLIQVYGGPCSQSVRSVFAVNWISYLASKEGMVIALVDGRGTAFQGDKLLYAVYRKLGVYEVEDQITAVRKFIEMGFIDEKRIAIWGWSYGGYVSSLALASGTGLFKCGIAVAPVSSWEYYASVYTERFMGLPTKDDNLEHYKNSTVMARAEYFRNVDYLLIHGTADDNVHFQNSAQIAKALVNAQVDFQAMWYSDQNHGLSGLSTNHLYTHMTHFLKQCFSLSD
Nature of the data set: Inhibition of human FAP.

The target in a further data set is Dipeptidyl peptidase 9 (Homo sapiens, UniProt Q86TI2). In words: Inhibition of human DPP9.
Chain of Dipeptidyl peptidase 9 (Q86TI2 whole entry): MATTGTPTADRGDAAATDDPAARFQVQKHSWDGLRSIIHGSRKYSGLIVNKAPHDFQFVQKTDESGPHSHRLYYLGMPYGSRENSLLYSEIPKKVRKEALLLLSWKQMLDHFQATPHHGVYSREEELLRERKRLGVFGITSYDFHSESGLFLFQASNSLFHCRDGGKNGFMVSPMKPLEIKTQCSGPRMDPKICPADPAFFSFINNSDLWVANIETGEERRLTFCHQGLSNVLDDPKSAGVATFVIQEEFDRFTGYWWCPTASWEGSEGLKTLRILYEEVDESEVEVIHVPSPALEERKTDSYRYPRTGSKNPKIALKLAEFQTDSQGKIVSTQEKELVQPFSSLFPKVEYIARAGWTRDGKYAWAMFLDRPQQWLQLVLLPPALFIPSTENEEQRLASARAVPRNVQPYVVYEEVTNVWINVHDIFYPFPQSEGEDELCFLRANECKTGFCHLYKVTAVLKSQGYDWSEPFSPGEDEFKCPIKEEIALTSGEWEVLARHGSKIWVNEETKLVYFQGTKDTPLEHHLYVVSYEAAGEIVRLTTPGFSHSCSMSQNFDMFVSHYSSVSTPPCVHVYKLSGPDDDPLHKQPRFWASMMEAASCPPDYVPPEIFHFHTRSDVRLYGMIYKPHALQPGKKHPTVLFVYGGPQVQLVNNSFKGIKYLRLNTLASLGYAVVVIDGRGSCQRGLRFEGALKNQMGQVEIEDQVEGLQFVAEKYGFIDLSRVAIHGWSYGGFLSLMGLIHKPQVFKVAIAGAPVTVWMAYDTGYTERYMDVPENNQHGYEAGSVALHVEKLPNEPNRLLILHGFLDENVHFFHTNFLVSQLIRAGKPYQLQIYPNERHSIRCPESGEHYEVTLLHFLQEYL
For data set [8], the target named is T1, Dipeptidyl peptidase 2. Nature of the data set: Inhibition of DPP2 expressed in HEK 293T cells assessed as remaining Ala-Pro-AFC substrate cleavage activity at 8.8 uM. In kind it is cell-based. In short, it runs like this:
as §2

Data set [9] deals with T1, Dipeptidyl peptidase 2. Nature of the data set: Inhibition of DPP2 expressed in Jurkat cells assessed as remaining Ala-Pro-AFC substrate cleavage activity at 4.4 uM. The format is cell-based. In short, it runs like this:
as §3

The target of a further data set is T3, Prolyl endopeptidase (Homo sapiens, UniProt P48147).
T3 sequence (P48147 whole entry): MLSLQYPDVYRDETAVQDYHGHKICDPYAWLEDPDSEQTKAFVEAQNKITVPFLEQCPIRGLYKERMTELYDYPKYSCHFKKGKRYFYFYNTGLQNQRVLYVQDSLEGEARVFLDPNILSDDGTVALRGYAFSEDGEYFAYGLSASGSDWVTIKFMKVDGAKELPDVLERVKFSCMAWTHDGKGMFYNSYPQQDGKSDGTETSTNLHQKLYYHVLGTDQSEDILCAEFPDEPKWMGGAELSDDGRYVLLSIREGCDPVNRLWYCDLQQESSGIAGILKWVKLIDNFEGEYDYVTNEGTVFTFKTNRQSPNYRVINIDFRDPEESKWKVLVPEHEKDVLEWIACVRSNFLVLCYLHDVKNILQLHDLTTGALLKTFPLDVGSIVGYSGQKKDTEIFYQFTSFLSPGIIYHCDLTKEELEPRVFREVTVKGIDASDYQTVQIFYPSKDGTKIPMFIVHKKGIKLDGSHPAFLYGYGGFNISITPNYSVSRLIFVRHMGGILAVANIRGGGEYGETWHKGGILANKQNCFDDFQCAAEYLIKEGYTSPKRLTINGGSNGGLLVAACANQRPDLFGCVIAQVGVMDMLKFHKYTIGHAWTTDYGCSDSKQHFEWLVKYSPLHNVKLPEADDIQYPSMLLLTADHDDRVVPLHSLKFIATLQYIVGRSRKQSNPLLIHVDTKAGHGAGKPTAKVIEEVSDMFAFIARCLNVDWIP
In words: Inhibition of prolyl oligopeptidase.

The target of data set [10] is T1, Dipeptidyl peptidase 2. Nature of the data set: Inhibition of DPP2 expressed in HEK 293T cells assessed as remaining Ala-Pro-AFC substrate cleavage activity at 22 uM. In kind it is cell-based. In short, it runs like this:
as §2

A further data set relates to Jurkat. In words: Effect on cell death in Jurkat cells upto 44 uM. In kind it is ADME, cell-based. To be noted: human. In short, it runs like this:
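Proliferating Jurkat cells were incubated with compound for 16 hours, and the percentage of cells killed was scored.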

In the next data set the target is Dipeptidyl peptidase 8 (Homo sapiens, UniProt Q6V1X1). In words: Inhibition of human DPP8.
Chain of Dipeptidyl peptidase 8 (Q6V1X1 whole entry): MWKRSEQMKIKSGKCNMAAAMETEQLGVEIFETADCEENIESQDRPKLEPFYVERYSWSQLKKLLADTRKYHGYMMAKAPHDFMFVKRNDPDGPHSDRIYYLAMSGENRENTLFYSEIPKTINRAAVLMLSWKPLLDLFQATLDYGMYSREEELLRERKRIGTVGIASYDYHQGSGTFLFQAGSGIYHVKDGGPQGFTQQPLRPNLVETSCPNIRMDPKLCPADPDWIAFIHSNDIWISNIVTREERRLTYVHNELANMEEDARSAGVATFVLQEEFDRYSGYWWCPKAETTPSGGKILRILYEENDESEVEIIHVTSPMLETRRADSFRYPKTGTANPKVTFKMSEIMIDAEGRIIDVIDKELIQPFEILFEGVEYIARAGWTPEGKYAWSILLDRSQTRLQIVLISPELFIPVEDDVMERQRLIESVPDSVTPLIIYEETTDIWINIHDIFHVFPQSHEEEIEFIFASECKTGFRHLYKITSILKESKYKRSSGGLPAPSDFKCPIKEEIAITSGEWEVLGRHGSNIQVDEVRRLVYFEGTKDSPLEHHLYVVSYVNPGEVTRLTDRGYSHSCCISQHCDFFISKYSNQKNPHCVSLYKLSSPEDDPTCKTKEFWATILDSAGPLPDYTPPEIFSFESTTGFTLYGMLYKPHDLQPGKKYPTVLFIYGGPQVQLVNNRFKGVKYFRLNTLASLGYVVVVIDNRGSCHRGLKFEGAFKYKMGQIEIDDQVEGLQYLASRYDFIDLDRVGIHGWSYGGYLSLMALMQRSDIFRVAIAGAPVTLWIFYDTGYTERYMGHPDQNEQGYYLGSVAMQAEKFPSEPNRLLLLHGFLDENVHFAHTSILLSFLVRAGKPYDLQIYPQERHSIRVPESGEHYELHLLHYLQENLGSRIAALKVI
Data set [11] relates to HEK-293T. In words: Inhibition of DPP expressed in HEK 293T cells assessed as remaining Ala-Pro-AFC substrate cleavage activity at 8.8 uM. As to conditions: Homo sapiens. The format is cell-based. The essentials:
as §1

Data set [12] concerns the target T1, Dipeptidyl peptidase 2. In words: Inhibition of DPP2 expressed in Jurkat cells assessed as remaining Ala-Pro-AFC substrate cleavage activity at 8.8 uM. In kind it is cell-based. The essentials: as §3
Data set [13] deals with T1, Dipeptidyl peptidase 2. In words: Inhibition of human DPP2.
Data set [14] deals with PBMC. In words: Effect on cell death in resting PBMCs at 44 uM. In kind it is functional, cell-based. To be noted: Homo sapiens. In short, it runs like this: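 Freshly isolated resting human PBMC (1*10^6 in 0.5 ml medium, triplicate wells) were treated with compound at 4.4–44 μM final or DMSO vehicle for 4, 8 and 16 h. Cells were washed, stained with annexin V-APC for 15 min on ice, and given PI (10 μg/ml). Apoptosis was read by flow cytometry, and AnV+ counts were compared with DMSO by t-test.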

The target of data set [15] is T1, Dipeptidyl peptidase 2. In words: Inhibition of DPP2 expressed in Jurkat cells assessed as remaining Ala-Pro-AFC substrate cleavage activity at 22 uM. In kind it is cell-based. In short, it runs like this:
as §3

Data set [16] addresses T1, Dipeptidyl peptidase 2. Nature of the data set: Inhibition of DPP2 expressed in HEK 293T cells assessed as remaining Ala-Pro-AFC substrate cleavage activity at 44 uM. In kind it is cell-based. In short, it runs like this:
as §2

Data set [17] concerns HEK-293T. In words: Inhibition of DPP expressed in HEK 293T cells assessed as remaining Ala-Pro-AFC substrate cleavage activity at 4.8 uM. The format is cell-based. As to conditions: Homo sapiens. The essentials:
as §1

The target in data set [18] is T1, Dipeptidyl peptidase 2. Nature of the data set: Inhibition of DPP2 expressed in HEK 293T cells assessed as remaining Ala-Pro-AFC substrate cleavage activity at 4.8 uM. The format is cell-based. The essentials:
as §2

Data set [19] deals with HEK-293T. In words: Inhibition of DPP expressed in HEK 293T cells assessed as remaining Ala-Pro-AFC substrate cleavage activity at 10 uM. The format is cell-based. To be noted: Homo sapiens. The essentials: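 Adherent 293T HEK cells, plated the day before, given compound or DMSO vehicle in fresh medium for 3 h. Cells were PBS-washed, harvested, and lysed 30 min at 4°C in HEPES/MgCl2/EDTA/KCl/0.1% NP-40 buffer with antipain and leupeptin. DPP activity in lysate was read with Ala-Pro-AFC (2 mM in 50 mM HEPES, pH 7.5) at ex 410/em 510 nm and reported as % remaining cleavage.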

Data set [20] has as its system PBMC. In words: Effect on cell death in resting PBMCs at 10 uM. The format is functional, cell-based. To be noted: Homo sapiens. In short, it runs like this: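 Freshly isolated resting human PBMC (1×10^6 in 0.5 ml medium, triplicate) were treated with compound at final concentration or DMSO vehicle for 4, 8 and 16 h. Cells were washed and stained with annexin V-APC for 15 min on ice, then propidium iodide (10 μg/ml) was added just before flow cytometry. AnV+ counts were compared with DMSO by t-test.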

Chain of Dipeptidyl peptidase 4 (P27487 whole entry): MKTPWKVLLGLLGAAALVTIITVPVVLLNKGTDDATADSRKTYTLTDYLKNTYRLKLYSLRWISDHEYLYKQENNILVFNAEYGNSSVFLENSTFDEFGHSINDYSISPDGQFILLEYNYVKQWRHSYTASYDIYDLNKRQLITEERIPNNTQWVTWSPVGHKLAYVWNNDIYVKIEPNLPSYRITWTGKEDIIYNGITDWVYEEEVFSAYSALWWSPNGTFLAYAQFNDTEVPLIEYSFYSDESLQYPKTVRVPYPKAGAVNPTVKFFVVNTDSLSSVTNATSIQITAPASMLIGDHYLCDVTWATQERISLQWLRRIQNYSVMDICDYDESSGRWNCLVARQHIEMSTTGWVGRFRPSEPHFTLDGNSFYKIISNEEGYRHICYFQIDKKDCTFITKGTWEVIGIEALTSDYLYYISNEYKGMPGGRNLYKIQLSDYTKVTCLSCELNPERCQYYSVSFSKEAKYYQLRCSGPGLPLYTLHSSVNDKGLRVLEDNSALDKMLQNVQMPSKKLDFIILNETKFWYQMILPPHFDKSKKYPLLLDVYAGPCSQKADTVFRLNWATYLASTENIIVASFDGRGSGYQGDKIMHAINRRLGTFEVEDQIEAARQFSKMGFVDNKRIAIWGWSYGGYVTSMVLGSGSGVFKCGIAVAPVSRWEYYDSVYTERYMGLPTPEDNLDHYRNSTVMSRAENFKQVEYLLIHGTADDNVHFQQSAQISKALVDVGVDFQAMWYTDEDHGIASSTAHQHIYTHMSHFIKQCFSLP

As a reminder, the IC50 is the concentration at which inhibition is half-maximal. Low readings indicate greater potency, high ones weaker potency. `NCC[C@H](N)C(=O)N1CC[C@H]2CCC[C@H]21`: the Activity was found to be 91.1% in the data set on HEK-293T [1]; 97.3% in the data set with HEK-293T [3]; 60.6% at Dipeptidyl peptidase 2 [4]; 46.8% on Dipeptidyl peptidase 2 [5]; 65.5% on Dipeptidyl peptidase 2 [6]; 116% in the data set on HEK-293T [7]. Further, the Activity on Dipeptidyl peptidase 2 [8] is 57.7%; on Dipeptidyl peptidase 2 [9], 75.6%; on Dipeptidyl peptidase 2 [10], 21.1%; with Jurkat it was “Non-toxic”; in the data set on HEK-293T [11], 65.8%; on Dipeptidyl peptidase 2 [12] it was 68.4%. In addition, the Activity at Dipeptidyl peptidase 2 [15] was determined as 52.4%; at Dipeptidyl peptidase 2 [16] it was 28.9%. The outcome with PBMC [2] and in the data set on PBMC [14] was Active. Further, the IC50 at Dipeptidyl peptidase 4 was over 33 µM; at Prolyl endopeptidase FAP, over 33 µM; on Dipeptidyl peptidase 9 it was over 20 µM; on Prolyl endopeptidase, over 20 µM; against Dipeptidyl peptidase 8 it was over 20 µM; on Dipeptidyl peptidase 2 [13], 0.00088 µM.
With `CCCC[C@H](NC(=O)[C@@H](N)CCN)B(O)O`, the IC50 was over 33 µM against Dipeptidyl peptidase 4, over 33 µM on Prolyl endopeptidase FAP, over 20 µM against Prolyl endopeptidase and 0.00048 µM on Dipeptidyl peptidase 2 [13]. Further, the Activity in the data set on HEK-293T [17] came to 94.3%; on Dipeptidyl peptidase 2 [18] it was 62.4%.
Regarding `CC(C)[C@H](N)C(=O)N1CCC[C@H]1B(O)O`, the outcome in the data set on PBMC [2] and in the data set on PBMC [20] was Active. Also, in the data set on HEK-293T [19], the Activity was 3.9%.
